KCNQ1 act = potentiators or activators of KCNQ1 channel, primary screen, cell-based, thallium flux, high-throughput | B-score at 10 µM | 310,000 compounds, 0.35% hits | Potassium voltage-gated channel subfamily KQT member 1 (Homo sapiens), P51787 | CHO-K1 KCNQ1, thallium flux FluxOR fluorescence; hits give high values;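 active = fluorescence ratio B-score, a plate-corrected score, at least three library SD, with initial intensity B-score within 5 SD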
Target sequence (P51787 whole entry, looked up): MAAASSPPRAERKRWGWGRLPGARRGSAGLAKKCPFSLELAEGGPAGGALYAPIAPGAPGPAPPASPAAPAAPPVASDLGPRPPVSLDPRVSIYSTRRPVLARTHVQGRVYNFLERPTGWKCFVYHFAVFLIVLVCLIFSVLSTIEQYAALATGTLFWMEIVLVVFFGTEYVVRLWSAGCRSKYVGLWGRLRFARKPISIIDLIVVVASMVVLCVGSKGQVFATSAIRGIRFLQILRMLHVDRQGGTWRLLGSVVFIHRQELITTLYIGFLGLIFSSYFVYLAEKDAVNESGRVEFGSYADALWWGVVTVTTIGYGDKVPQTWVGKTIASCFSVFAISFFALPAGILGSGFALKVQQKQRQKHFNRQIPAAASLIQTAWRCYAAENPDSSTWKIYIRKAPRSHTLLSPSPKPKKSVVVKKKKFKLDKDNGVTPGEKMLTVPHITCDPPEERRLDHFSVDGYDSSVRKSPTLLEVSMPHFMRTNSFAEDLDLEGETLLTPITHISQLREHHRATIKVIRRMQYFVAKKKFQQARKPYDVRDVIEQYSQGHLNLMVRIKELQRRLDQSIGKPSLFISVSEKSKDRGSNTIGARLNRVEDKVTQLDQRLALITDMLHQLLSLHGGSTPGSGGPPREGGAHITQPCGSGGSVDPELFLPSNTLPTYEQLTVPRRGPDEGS
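Assay system: CHO-K1 cells stably expressing KCNQ1. Medium: assay buffer for compound exposure, DMSO matched across wells. Timing: 37 °C overnight plating, 90-min dark dye load, 20-min compound pretreatment. Signal: kinetic FluxOR fluorescence, 10 s baseline plus 110 s post-stimulus.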
KCNK3 block = human KCNK3 channel inhibitors, primary screen, CHO cells, FluxOR thallium flux, B-score. FluxOR fluorescence; hits give low values. Potassium channel subfamily K member 3 (Homo sapiens), O14649. B-score at 10 µM. 340,000 compounds, 0.84% hits. AID 602410, 2012;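 active = B-score under library mean minus 4 SD, starting fluorescence ratio at most library mean plus 5 SD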;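 also: more negative B-score means stronger inhibition of thallium flux through KCNK3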
KCNQ1 block = inhibitors of human KCNQ1 channel, primary screen, cell-based, thallium flux, high-throughput | AID 2642, 2010 | 310,000 compounds, 1.3% hits | CHO-K1 KCNQ1, FluxOR thallium flux fluorescence; hits give high values | B-score at 10 µM;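 active = compounds whose thallium flux B-score, printed positive for inhibition, exceeds three library SD while starting fluorescence stays within three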;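 also: channel opened by potassium depolarization with thallium stimulus after 20 min compound exposure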
Kir21 inh = inhibitors of mouse Kir2.1 inward-rectifier potassium channel | 310,000 compounds, 0.85% hits | HEK293-Kir2.1, FluxOR thallium flux fluorescence; hits give low values | AID 1672, 2009 | B-score at 10 µM | Inward rectifier potassium channel 2 (Mus musculus), P35561;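 active = fluorescence ratio B-score at or below minus 3 SD of library scores, with starting-brightness B-score within 2 SD, cut at about -4.2 in these data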;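 also: channel flux triggered by added potassium and thallium sulfate stimulus; B-score of peak minus minimum fluorescence over baseline after thallium stimulus; more negative B-score means stronger Kir2.1 block with less thallium influx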
KCNK9 block = KCNK9 potassium channel inhibitors, primary screen, HEK293 cells, thallium flux; 310,000 compounds, 1.2% hits; FluxOR thallium flux fluorescence; hits give low values; B-score at 10 µM; AID 488922, 2010; Potassium channel subfamily K member 9 (Homo sapiens), Q9NPC2;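 active = ratio B-score over 3 SD below the library mean, with starting fluorescence within 5 SD of its mean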;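 also: negative B-score means less thallium flux so channel inhibition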
hERG rescue = hERG rescue from dofetilide block, primary screen, cell-based, CHO-hERG, FluxOR thallium flux, dofetilide IC70 | dofetilide IC70 present | Voltage-gated inwardly rectifying potassium channel KCNH2 (Homo sapiens), Q12809 | AID 1511, 2009 | 310,000 compounds, 0.51% hits | activation (rescue from dofetilide block), less the hit threshold, % at 10 µM;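 active = activation above the mean of controls blocked by dofetilide plus 5 SD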;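 also: thallium influx through hERG after potassium depolarization seen as dye fluorescence rise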
KCNK3 inh conf = retest of human KCNK3 channel inhibitors, confirmation, CHO cells, FluxOR thallium flux, triplicate; shares compounds with KCNK3 block; FluxOR fluorescence; 0% buffer, 100% carvedilol maximal block; ratio percent of control, % at 10 µM; 2,400 compounds, 99% hits; AID 651638, 2012;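 active = ratio percent of control, averaged over triplicates, above buffer control mean plus 5 SD, cut at about 64% in these data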;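 also: ratio is the fluorescence rise from min to max over baseline after thallium stimulus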
KCNK3 uninduced = thallium flux inhibition in non-induced cells, primary screen, counter-screen for KCNK3 inhibitor project, cell-based, non-induced KCNK3 line, FluxOR thallium, triplicate | shares compounds with KCNK3 block | non-induced KCNK3 parental cells; hits give low values | thallium flux ratio (lower = more inhibition) at 10 µM | 2,400 compounds, 40% hits | AID 651747, 2012;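 active = thallium flux ratio, averaged over three wells, more than 5 SD below the buffer control mean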;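 also: host cells are CHO cells without KCNK3 induction; ratio is peak minus trough fluorescence over baseline then normalized to buffer controls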
The depositor's hits bear a star. Most compounds without a hit are left out; they make up all but 3.8% or so of the library.

Cc1cc(C(=O)CS(=O)(=O)c2ccccc2)cc(C)c1OC(=O)N(C)C was read as KCNQ1 act inactive, KCNK3 block inactive, KCNQ1 block inactive, Kir21 inh 1.9, KCNK9 block inactive and hERG rescue -10.
For CCCCn1c(=O)c(C(=O)Nc2ccccn2)c(O)c2ccccc21 the results were KCNQ1 act inactive, KCNK3 block -8.7*, KCNQ1 block 7*, Kir21 inh 0.54, KCNK9 block inactive, hERG rescue -4, KCNK3 inh conf 104* and KCNK3 uninduced 0.14*.
For C#CC[N+]1(C)[C@@H]2CC(OC(=O)C(CO)c3ccccc3)C[C@H]1C(O)C2 (some centres not stated) the results were KCNQ1 act inactive, KCNK3 block inactive, KCNQ1 block inactive, Kir21 inh 1.2, KCNK9 block inactive and hERG rescue -8.
Screening C#CCN[C@H](C)Cc1ccccc1 returned KCNK3 block inactive.
CC(C)CCNC(=O)c1cc(C(=O)c2cc(Br)ccc2O)cn(CCC(C)C)c1=O was read as KCNQ1 act inactive, KCNK3 block -11*, KCNQ1 block inactive, Kir21 inh -0.37, KCNK9 block inactive, hERG rescue -8, KCNK3 inh conf 103* and KCNK3 uninduced inactive.
Screening O=C(NCc1ccccc1)c1cccn(Cc2ccccc2)c1=O returned KCNQ1 act inactive, KCNK3 block -9.8*, KCNQ1 block inactive, Kir21 inh -0.56, KCNK9 block inactive, hERG rescue -12, KCNK3 inh conf 108* and KCNK3 uninduced inactive.

Source: PubChem BioAssay (Johns Hopkins Ion Channel Center)
